The source of these data is ChEMBL document CHEMBL4622923, “Discovery of 4-Phenylpiperidine-2-Carboxamide Analogues as Serotonin 5-HT2C Receptor-Positive Allosteric Modulators with Enhanced Drug-like Properties” (J Med Chem, 2020).

The target of data set [1] is Alpha-2A adrenergic receptor (Homo sapiens) (UniProt P08913). Briefly: Displacement of [3H]-rauwolscine from human adrenergic alpha2A receptor transiently expressed in HEKT cell membranes at 10 uM incubated for 90 mins under dark condition by scintillation counting analysis relative to control. On the technique in general: In a radioligand displacement assay an active substance lowers the binding of a labelled ligand.
Sequence of Alpha-2A adrenergic receptor (Homo sapiens) (P08913 whole entry): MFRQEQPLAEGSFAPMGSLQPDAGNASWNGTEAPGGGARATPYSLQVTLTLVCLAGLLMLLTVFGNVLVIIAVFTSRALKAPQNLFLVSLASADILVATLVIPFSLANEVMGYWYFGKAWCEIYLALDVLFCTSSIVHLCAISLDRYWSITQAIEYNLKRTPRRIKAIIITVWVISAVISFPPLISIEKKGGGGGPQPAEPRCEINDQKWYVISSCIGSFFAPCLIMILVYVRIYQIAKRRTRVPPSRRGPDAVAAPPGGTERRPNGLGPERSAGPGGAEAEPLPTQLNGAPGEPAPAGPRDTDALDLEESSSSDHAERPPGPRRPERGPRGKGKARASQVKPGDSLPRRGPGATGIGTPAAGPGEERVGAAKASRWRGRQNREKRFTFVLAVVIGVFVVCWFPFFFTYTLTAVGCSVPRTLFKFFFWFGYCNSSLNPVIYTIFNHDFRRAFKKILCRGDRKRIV

Data set [2] is described as follows: Ratio of drug level in brain to plasma in Sprague-Dawley rat at 10 mg/kg, iv after 0.25 hrs. In kind it is ADME, organism-based. The method in brief: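 Male Sprague-Dawley rats, n = 3/group, given 10 mg/kg iv in 10% DMSO:90% HP-β-CD. Brain and plasma collected at 0.25 and 1 h after dosing. Brain concentration (ng/g) divided by plasma concentration (ng/mL); mean ± SEM.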

A short description of data set [3]: Clearance in Sprague-Dawley rat at 10 mg/kg, iv. In kind it is ADME, organism-based. As to conditions: in vivo; call rule not given here. The method in brief:
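Male Sprague-Dawley rats (200–250 g; n = 3/group) received a single iv dose in 10% DMSO:90% HP-β-CD. Retro-orbital blood was sampled before dosing and at 0.08, 0.25, 0.5, 1, 2, 4, 8 and 24 h. Plasma levels were measured. Parameters came from noncompartmental analysis, reported as mean ± SEM.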

Another data set concerns the target CYP1A2 (Homo sapiens, UniProt P05177). Briefly: Inhibition of CYP1A2 (unknown origin) at 10 uM relative to control. Type of data set: ADME. The method in brief:
(§1)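 Each CYP isoform inhibition assay run with test compound at 10 µM; reported as percent inhibition.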

A further data set deals with CYP3A4 (Homo sapiens, UniProt P08684). Put plainly: Inhibition of CYP3A4 (unknown origin) at 10 uM relative to control. In kind it is ADME. A digest of the protocol: as §1
Sequence of CYP3A4 (P08684 whole entry): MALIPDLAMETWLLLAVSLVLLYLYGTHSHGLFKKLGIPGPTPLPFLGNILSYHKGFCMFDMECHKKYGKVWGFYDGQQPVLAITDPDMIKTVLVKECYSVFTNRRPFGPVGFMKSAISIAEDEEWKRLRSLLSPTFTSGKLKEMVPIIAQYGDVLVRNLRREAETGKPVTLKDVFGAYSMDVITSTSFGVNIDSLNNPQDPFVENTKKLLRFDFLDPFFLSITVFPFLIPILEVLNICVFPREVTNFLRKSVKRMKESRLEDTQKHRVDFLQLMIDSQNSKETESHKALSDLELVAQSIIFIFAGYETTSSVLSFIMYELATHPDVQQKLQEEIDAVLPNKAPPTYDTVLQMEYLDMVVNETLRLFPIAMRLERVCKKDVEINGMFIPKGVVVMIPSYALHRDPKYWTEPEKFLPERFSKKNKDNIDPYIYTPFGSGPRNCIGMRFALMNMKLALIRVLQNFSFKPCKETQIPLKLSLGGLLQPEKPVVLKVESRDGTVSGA
Data set [4] relates to Rattus norvegicus. Put plainly: Potentiation of WAY163909-induced neurobiological activity in Sprague-Dawley rat assessed as increase in number of rat choosing WAY163909 associated lever at 1 mg/kg, ip treated 15 mins prior to WAY163909 addition and measured after 15 mins by drug discrimination test (reference value: 53%). Type of data set: functional.
For another data set, the target named is 5-HT2A receptor (Homo sapiens, UniProt P28223). Put plainly: Positive allosteric modulation of human 5HT2AR expressed in CHO cells assessed as increase in 5-HT induced intracellular calcium release at 1 nM preincubated for 15 mins followed by 5-HT addition and measured at 1 secs interval for 360 secs by calcium 4 dye based FLIPR assay relative to 5-HT. Type of data set: cell-based. As to conditions: CHO cells expressing human 5HT2AR. The method in brief:
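CHO cells stably expressing human 5-HT2AR, serum-starved 3 h, then loaded with Calcium 4 dye plus 2.5 mM probenecid in HBSS (no Ca/Mg, pH 7.4) for 60 min at 37°C and 15 min at room temperature. Test compound added 15 min before 5-HT (10 pM-10 μM). FLIPR fluorescence read every 1 s for 360 s after 5-HT. Emax from 4-parameter fit, normalized to 5-HT maximum.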

Data set [5] has as its system Rattus norvegicus. Briefly: In vivo agonist activity at 5HT2CR in Sprague-Dawley rat assessed as increase in number of rat choosing drug associated lever at 0.5 to 5 mg/kg, ip treated 30 mins prior to test by drug discrimination test. In kind it is organism-based. As to conditions: 0.5 h. A digest of the protocol:
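Male Sprague-Dawley rats (n = 13), water-restricted, trained to discriminate WAY163909 (0.75 mg/kg ip, 15 min pretreatment) from saline in a two-lever FR20 water-reinforced task. Test compound given ip at 0.5, 1.0, 2.0 and 5.0 mg/kg, 30 min before a 15 min test. Read-out is the percentage of rats selecting the WAY163909 lever; response rate is also recorded.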

A short description of data set [6]: Apparent permeability across basolateral to apical side in MDCK-MDR1 cells. Type of data set: ADME, cell-based, Canis lupus familiaris. As to conditions: dog.
The target in data set [7] is GABA-A receptor; anion channel (Rattus norvegicus) (UniProt O09028+P15431+P18506+P18508+P19969+P20236+P23574+P23576+P28471+P28473+P30191+P62813+P63079+P63138+Q91ZM7+Q9ES14). Put plainly: Displacement of [3H]-muscimol from rat brain GABAA receptor at 10 uM incubated for 90 mins under dark condition by scintillation counting analysis relative to control.
Data set [8] deals with Sodium-dependent noradrenaline transporter (Homo sapiens, UniProt P23975). Briefly: Displacement of [3H]-nisoxetine from human NET stably expressed in HEK cell membranes at 10 uM incubated for 90 mins under dark condition by scintillation counting analysis relative to control.
Sequence of Sodium-dependent noradrenaline transporter (P23975 whole entry): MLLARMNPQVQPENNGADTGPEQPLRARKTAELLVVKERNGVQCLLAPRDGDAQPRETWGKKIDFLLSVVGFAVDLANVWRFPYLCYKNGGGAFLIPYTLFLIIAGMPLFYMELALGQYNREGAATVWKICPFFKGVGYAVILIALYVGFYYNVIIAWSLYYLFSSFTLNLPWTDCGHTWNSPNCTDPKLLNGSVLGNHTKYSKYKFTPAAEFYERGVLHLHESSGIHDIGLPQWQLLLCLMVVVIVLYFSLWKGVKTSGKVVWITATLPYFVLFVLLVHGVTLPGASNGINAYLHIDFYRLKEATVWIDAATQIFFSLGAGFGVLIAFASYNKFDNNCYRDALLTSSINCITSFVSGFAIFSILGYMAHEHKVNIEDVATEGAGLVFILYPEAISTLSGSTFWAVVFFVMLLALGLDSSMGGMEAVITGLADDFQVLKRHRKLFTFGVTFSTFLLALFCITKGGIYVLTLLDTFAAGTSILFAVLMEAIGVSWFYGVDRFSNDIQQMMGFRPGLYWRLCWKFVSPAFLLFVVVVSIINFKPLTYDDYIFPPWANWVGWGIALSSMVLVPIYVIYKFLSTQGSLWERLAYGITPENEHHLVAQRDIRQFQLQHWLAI
Data set [9] can be described thus: Half life in rat liver microsomes at 10 uM in presence of NADPH. Type of data set: ADME, Microsome. Background: Liver microsomes are a subcellular fraction often used to study metabolism.
Data set [10] deals with Mu-type opioid receptor (Homo sapiens) (UniProt P35372). Put plainly: Displacement of [3H]-DAMGO from human mu opioid receptor stably expressed in HEK cell membranes at 10 uM incubated for 90 mins under dark condition by scintillation counting analysis relative to control.
Sequence of Mu-type opioid receptor (Homo sapiens) (P35372 whole entry): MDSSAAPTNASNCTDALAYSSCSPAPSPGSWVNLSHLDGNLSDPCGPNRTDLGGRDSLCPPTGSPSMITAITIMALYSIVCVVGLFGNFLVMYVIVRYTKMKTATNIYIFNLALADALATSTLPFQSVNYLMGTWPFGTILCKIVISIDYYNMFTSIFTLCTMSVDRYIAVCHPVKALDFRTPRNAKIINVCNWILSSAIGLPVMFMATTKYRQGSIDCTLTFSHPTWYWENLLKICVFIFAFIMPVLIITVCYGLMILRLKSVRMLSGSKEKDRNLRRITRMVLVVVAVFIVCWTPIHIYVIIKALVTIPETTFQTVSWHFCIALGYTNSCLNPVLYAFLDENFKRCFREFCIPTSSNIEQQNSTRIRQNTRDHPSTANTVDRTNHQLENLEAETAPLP
A short description of data set [11]: Cmax in Sprague-Dawley rat at 10 mg/kg, iv. Type of data set: ADME, organism-based. Also noted: dose 10 mg/kg, route intravenous. As to conditions: in vivo. A digest of the protocol:
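Male Sprague-Dawley rats, 200–250 g, n = 3/group, randomly assigned; dosed 10 mg/kg iv or 20 mg/kg po in 10% DMSO:90% HP-β-CD. Retro-orbital blood sampled predose and 0.08 (iv only), 0.25, 0.5, 1, 2, 4, 8, 24 h. Noncompartmental analysis; Cmax read directly from plasma concentration–time plot; mean ± SEM.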

Data set [12] is described as follows: AUC (0 to infinity) in Sprague-Dawley rat at 10 mg/kg, iv. Type of data set: ADME, organism-based. More on the design: dose 10 mg/kg, route intravenous, time infinity. The note with it: in vivo.
The target of data set [13] is 5-hydroxytryptamine receptor 5A (Homo sapiens) (UniProt P47898). Briefly: Displacement of [3H]-LSD from human 5HT5A expressed in Flp-In-CHO cell membranes at 10 uM incubated for 90 mins under dark condition by scintillation counting analysis relative to control.
Sequence of 5-hydroxytryptamine receptor 5A (Homo sapiens) (P47898 whole entry): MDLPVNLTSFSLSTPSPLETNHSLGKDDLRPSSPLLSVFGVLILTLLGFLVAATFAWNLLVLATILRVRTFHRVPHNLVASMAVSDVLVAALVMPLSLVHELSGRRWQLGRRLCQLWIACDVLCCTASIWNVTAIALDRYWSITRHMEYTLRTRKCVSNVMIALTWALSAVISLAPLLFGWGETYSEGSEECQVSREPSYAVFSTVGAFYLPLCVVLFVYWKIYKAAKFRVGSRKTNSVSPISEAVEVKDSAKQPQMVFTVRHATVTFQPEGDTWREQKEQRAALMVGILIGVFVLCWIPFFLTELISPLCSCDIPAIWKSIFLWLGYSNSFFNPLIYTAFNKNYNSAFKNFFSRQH
The nature of data set [14]: Fraction unbound in rat plasma. In kind it is ADME, cell-free. The method in brief: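 Free fraction measured in rat plasma.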
Data set [15] addresses 5-hydroxytryptamine receptor 1A (Homo sapiens) (UniProt P08908). Briefly: Displacement of [3H]-8-OH-DPAT from human 5HT1A stably expressed in CHO cell membranes at 10 uM incubated for 90 mins under dark condition by scintillation counting analysis relative to control.
In data set [16] the target is 5-hydroxytryptamine receptor 1D (Homo sapiens) (UniProt P28221). Briefly: Displacement of [3H]-GR125743 from human 5HT1D transiently expressed in HEKT cell membranes at 10 uM incubated for 90 mins under dark condition by scintillation counting analysis relative to control.
Sequence of 5-hydroxytryptamine receptor 1D (Homo sapiens) (P28221 whole entry): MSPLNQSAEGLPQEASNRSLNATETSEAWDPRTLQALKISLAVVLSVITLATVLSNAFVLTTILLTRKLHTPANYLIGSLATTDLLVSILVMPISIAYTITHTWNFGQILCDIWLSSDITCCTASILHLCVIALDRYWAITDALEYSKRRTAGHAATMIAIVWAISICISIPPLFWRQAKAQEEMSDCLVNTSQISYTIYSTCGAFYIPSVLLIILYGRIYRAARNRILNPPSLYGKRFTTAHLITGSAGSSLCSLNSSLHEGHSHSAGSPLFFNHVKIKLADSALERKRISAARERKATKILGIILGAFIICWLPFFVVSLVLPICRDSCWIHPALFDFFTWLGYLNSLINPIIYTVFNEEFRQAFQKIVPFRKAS
Data set [17] has as its target Delta-type opioid receptor (Homo sapiens) (UniProt P41143). Briefly: Displacement of [3H]-DADLE from human delta opioid receptor stably expressed in HEK cell membranes at 10 uM incubated for 90 mins under dark condition by scintillation counting analysis relative to control.
In data set [18] the target is D(4) dopamine receptor (Homo sapiens) (UniProt P21917). Briefly: Displacement of [3H]-N-methylspiperone from human dopamine D4 receptor stably expressed in HEK cell membranes at 10 uM incubated for 90 mins under dark condition by scintillation counting analysis relative to control.
Sequence of D(4) dopamine receptor (Homo sapiens) (P21917 whole entry): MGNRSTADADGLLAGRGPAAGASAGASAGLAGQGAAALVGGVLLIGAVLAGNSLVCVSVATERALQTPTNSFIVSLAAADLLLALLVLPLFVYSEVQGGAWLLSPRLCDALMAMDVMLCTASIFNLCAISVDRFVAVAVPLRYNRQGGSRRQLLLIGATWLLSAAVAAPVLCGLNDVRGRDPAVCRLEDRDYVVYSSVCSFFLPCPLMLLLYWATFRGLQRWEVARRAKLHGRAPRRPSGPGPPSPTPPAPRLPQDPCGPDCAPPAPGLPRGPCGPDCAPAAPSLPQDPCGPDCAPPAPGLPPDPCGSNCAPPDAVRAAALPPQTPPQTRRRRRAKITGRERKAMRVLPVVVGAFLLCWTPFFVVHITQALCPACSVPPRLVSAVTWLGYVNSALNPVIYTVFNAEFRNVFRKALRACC
Data set [19] has as its target Alpha-1D adrenergic receptor (Homo sapiens) (UniProt P25100). Put plainly: Displacement of [3H]-prazosin from human adrenergic alpha1D receptor at 10 uM incubated for 90 mins under dark condition by scintillation counting analysis relative to control.

Sequence of 5-HT2A receptor (P28223 whole entry): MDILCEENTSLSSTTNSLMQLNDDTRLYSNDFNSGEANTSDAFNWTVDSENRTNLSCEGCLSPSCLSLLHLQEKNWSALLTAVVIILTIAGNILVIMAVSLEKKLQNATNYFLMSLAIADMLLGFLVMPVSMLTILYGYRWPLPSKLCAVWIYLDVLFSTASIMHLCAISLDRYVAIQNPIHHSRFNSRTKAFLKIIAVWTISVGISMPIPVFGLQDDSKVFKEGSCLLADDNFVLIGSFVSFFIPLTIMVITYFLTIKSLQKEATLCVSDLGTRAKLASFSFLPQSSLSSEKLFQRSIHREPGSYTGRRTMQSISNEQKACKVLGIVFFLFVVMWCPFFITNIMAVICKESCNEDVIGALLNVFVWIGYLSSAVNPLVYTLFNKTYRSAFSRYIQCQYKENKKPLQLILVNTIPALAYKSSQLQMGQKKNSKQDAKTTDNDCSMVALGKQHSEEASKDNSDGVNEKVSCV
Sequence of Alpha-1D adrenergic receptor (Homo sapiens) (P25100 whole entry): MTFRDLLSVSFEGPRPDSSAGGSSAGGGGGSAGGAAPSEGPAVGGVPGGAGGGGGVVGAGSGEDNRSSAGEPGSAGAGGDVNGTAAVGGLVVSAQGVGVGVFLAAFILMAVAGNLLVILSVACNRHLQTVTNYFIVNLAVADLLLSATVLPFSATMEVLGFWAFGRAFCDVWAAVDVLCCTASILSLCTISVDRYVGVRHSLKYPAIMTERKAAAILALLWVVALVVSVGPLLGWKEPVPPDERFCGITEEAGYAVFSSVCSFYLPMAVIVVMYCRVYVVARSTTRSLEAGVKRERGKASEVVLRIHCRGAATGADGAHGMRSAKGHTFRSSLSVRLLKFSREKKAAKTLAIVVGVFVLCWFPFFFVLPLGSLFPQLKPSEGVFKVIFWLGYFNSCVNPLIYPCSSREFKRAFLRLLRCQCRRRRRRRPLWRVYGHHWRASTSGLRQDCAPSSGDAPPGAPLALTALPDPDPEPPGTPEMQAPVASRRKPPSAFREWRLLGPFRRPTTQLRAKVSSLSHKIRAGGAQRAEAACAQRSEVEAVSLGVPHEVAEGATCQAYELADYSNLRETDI
Sequence of CYP1A2 (P05177 whole entry, canonical isoform): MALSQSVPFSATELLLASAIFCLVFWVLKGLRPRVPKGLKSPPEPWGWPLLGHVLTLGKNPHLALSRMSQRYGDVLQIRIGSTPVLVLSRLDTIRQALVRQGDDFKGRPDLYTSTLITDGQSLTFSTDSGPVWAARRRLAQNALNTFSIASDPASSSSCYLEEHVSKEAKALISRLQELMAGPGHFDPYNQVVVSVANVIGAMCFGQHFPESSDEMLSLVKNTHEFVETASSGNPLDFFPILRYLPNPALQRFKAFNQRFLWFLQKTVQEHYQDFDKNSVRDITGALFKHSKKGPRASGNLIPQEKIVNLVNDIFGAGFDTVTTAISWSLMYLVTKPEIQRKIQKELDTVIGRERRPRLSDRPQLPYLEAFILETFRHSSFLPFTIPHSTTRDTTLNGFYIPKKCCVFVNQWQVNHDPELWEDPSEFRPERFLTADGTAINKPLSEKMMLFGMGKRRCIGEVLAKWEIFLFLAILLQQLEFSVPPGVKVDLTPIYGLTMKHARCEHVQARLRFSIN

As to `O=C(NC[C@H](O)CO)[C@@H]1C[C@H](c2ccccc2)CCN1` (mixture of isomers), the inhibition (usually the drop in the measured response relative to a control, in per cent) in data set [1] is -7.6%; in [7], 7%; in data set [8], 74.4%; in data set [10], 23.3%; in [13], -4.3%; in [15], 28.4%. For the same compound, the inhibition is 15.3% in data set [16], -6.1% in [17], -9.3% in [18] and -4.8% in data set [19]. In addition, the BPR in data set [2] was determined as 0.07. In data set [3], this compound came in with a CL of 3.28 L/h/kg. The inhibition at 10 µM on CYP1A2 was found to be 11.8%; on CYP3A4 it was 0%. Moreover, the Activity is reported as 77% in the data set with Rattus norvegicus [4] and “Non-Toxic” in the data set on Rattus norvegicus [5]. Further, at 5-HT2A receptor, the Emax (as a rule, the greatest response seen or fitted, relative to the assay's reference) at 0.1 h, 0.001 µM was found to be 103%. In [6], the Papp (commonly a coefficient for how fast a substance crosses the barrier) was 1.3 ×10⁻⁶ cm/s. For the same compound, the t1/2 in [9] is on record as more than 240 min. Besides, the Cmax (usually the highest concentration seen after dosing) in data set [11] was 2408.6 ng/mL. In data set [12], the AUC (usually the area under the concentration-time curve, a measure of exposure) worked out at 3065.6 ng·h/mL. The compound also came in with a Fu in [14] of 66%.
